Results taken from ChEMBL document CHEMBL3792346, “Thiazolino 2-Pyridone Amide Inhibitors of Chlamydia trachomatis Infectivity” (J Med Chem, 2016).
pEC50: −log10 of the molar value.

Experiments:
Chlamydia trachomatis [1] = test: Antimicrobial activity against Chlamydia trachomatis serovar LGV-L2 infected in human HeLa cells assessed as concentration require to reduce relative inclusion forming units by 95% after 48 hrs; assay type: functional
In short: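 HeLa cells infected with LGV-L2 at MOI 0.1-0.5; compounds added at 1 hpi, tested at 2.5 µM then 5 or 10 µM or 1, 0.5, 0.25, 0.1 µM; after ~48 h, osmotic lysis, SPG restored, 10-fold dilutions reinfect fresh HeLa; IFUs counted by automated imaging versus DMSO; Reinfect95 = lowest concentration consistently giving 95% IFU reduction; ≥2 experiments in triplicate.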

[2] = Cytotoxicity against human HeLa cells assessed as cell viability at 10 uM after 48 hrs by resazurin assay relative to control; assay type: cell-based; details: read-out: Activity
In short: (§1)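 Uninfected HeLa seeded in RPMI, next day switched to colorless DMEM with 10% FBS, 2 mM glutamine; compounds added in triplicate, 48 h at 37 °C; resazurin added, 3 h at 37 °C dark; fluorescence ex 535/em 595 nm; cell-free wells with compound check direct resazurin reduction; mean of three experiments in triplicate, SD over nine replicates.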

Chlamydia trachomatis [3] = test: Antimicrobial activity against Chlamydia trachomatis serovar LGV-L2 infected in human HeLa cells assessed as decrease in relative inclusion forming units measured 44 to 48 hrs post infection by DAPI staining-based assay; assay type: functional, organism-based
In short: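 HeLa229 cells infected with serovar LGV-L2 at MOI 0.3; compounds in DMSO added at 1 hpi as 8-step halving dilutions from 2 to 0.0156 µM; after 44-48 h, osmotic lysis with cold water, SPG restored, lysate 10-fold serially diluted onto fresh HeLa; after 44-48 h, methanol-fixed, anti-Chlamydia/FITC stained, IFUs counted by automated scanner relative to DMSO; EC50 by nonlinear regression, ≥3 independent experiments.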

[4] = Cytotoxicity against human HeLa cells assessed as cell viability at 25 uM after 48 hrs by resazurin assay relative to control; assay type: cell-based; details: read-out: Activity; in short: as §1
Chlamydia trachomatis [5] = test: Antimicrobial activity against Chlamydia trachomatis serovar D infected in human HeLa cells assessed as decrease in relative inclusion forming units measured 44 to 48 hrs post infection by DAPI staining-based assay; assay type: functional, organism-based

Row | SMILES | Activity (Chlamydia trachomatis [1]) | viability at 48 h, 10 µM [2] | pEC50 (Chlamydia trachomatis [3]) | viability at 48 h, 25 µM [4] | pEC50 (Chlamydia trachomatis [5])
1 | CCc1cccc(NC(=O)C2CSc3c(C4CC4)c(Cc4cccc5ccccc45)cc(=O)n32)c1 (stereo not drawn) | 2.5 µM | 100% | – | – | –
2 | COc1ccc(NC(=O)C2CSc3c(C4CC4)c(Cc4cccc5ccccc45)cc(=O)n32)cc1 (stereo not drawn) | 2.5 µM | 100% | – | – | –
3 | O=C(Nc1ccncn1)C1CSc2c(C3CC3)c(Cc3cccc4ccccc34)cc(=O)n21 (stereo not drawn) | 2.5 µM | 92% | – | – | –
4 | Cc1ccc(NC(=O)C2CSc3c(C4CC4)c(Cc4ccc(Cl)cc4)cc(=O)n32)cc1 (stereo not drawn) | 1 µM | 89% | – | – | –
5 | O=C(Nc1ccc(F)cc1)C1CSc2c(C3CC3)c(Cc3cccc4ccccc34)cc(=O)n21 (stereo not drawn) | 2.5 µM | 98% | – | – | –
6 | Cc1cccc(NC(=O)C2CSc3c(C4CC4)c(Cc4cccc5ccccc45)cc(=O)n32)c1 (stereo not drawn) | 1 µM | 99% | 6.99 | 100% | –
7 | Cc1ccc(NC(=O)C2CSc3c(C4CC4)c(Cc4cccc5ccccc45)cc(=O)n32)cc1 (stereo not drawn) | 2.5 µM | 97% | – | – | –
8 | O=C(Nc1ccccc1)[C@H]1CSc2c(C3CC3)c(Cc3cccc4ccccc34)cc(=O)n21 | 2.5 µM | 100% | – | – | –
9 | COc1cccc(NC(=O)C2CSc3c(C4CC4)c(Cc4cccc5ccccc45)cc(=O)n32)c1 (stereo not drawn) | 2.5 µM | 98% | – | – | –
10 | O=C(Nc1ccccn1)C1CSc2c(C3CC3)c(Cc3cccc4ccccc34)cc(=O)n21 (stereo not drawn) | 10 µM | 90% | – | – | –
11 | Cc1ccc(NC(=O)C2CSc3c(C4CC4)c(Cc4cccc(C)c4C)c(N)c(=O)n32)cc1 (stereo not drawn) | 1 µM | 101% | 6.55 | 102% | 6.56
12 | CON(C)C(=O)C1CSc2c(C3CC3)c(Cc3cccc4ccccc34)cc(=O)n21 (stereo not drawn) | >10 µM | 88% | – | – | –
13 | O=C(C1CSc2c(C3CC3)c(Cc3cccc4ccccc34)cc(=O)n21)N1CCCCC1 (stereo not drawn) | >10 µM | 86% | – | – | –
14 | Cc1cc(=O)n2c(c1C1CC1)SCC2C(=O)Nc1ccccc1 (stereo not drawn) | 10 µM | 99% | – | – | –
15 | Cc1ccc(Cc2cc(=O)n3c(c2C2CC2)SCC3C(=O)Nc2ccccc2)cc1C (stereo not drawn) | 2.5 µM | 91% | – | – | –
16 | CN(C(=O)C1CSc2c(C3CC3)c(Cc3cccc4ccccc34)cc(=O)n21)c1ccccc1 (stereo not drawn) | 5 µM | 96% | – | – | –
17 | O=C(Nc1ccccc1F)C1CSc2c(C3CC3)c(Cc3cccc4ccccc34)cc(=O)n21 (stereo not drawn) | 2.5 µM | 96% | – | – | –
18 | O=C(Nc1cccc(F)c1)C1CSc2c(C3CC3)c(Cc3cccc4ccccc34)cc(=O)n21 (stereo not drawn) | 2.5 µM | 96% | – | – | –
19 | Cc1cccc(NC(=O)C2CSc3c(C4CC4)c(Cc4cccc5ccccc45)c(N)c(=O)n32)c1 (stereo not drawn) | 1 µM | 98% | 6.83 | 97% | 6.91
20 | O=C(Nc1ccccc1)C1CSc2c(C3CC3)c(Cc3ccccc3)cc(=O)n21 (stereo not drawn) | 2.5 µM | 96% | – | – | –
21 | Cc1ccc(NC(=O)C2CSc3c(C4CC4)c(Cc4cccc(C)c4C)cc(=O)n32)cc1 (stereo not drawn) | 1 µM | 95% | – | – | –
22 | O=C(Nc1cccnc1)C1CSc2c(C3CC3)c(Cc3cccc4ccccc34)cc(=O)n21 (stereo not drawn) | 10 µM | 77% | – | – | –
23 | O=C(Nc1ccccc1)C1CSc2c(C3CC3)c(Cc3cccc4ncccc34)cc(=O)n21 (stereo not drawn) | 10 µM | 91% | – | – | –
24 | CN1CCN(C(=O)C2CSc3c(C4CC4)c(Cc4cccc5ccccc45)cc(=O)n32)CC1 (stereo not drawn) | >10 µM | 96% | – | – | –
25 | COc1ccc(Cc2cc(=O)n3c(c2C2CC2)SCC3C(=O)Nc2ccccc2)cc1 (stereo not drawn) | 2.5 µM | 103% | – | – | –

Row | SMILES | Activity (Chlamydia trachomatis [1]) | viability at 48 h, 10 µM [2] | pEC50 (Chlamydia trachomatis [3]) | viability at 48 h, 25 µM [4] | pEC50 (Chlamydia trachomatis [5])
26 | Cc1cccc(Cc2cc(=O)n3c(c2C2CC2)SCC3C(=O)Nc2ccccc2)c1C (stereo not drawn) | 2.5 µM | 91% | – | – | –
27 | Nc1c(Cc2cccc3ccccc23)c(C2CC2)c2n(c1=O)C(C(=O)Nc1ccncn1)CS2 (stereo not drawn) | 2.5 µM | 99% | – | 88% | –
28 | Cc1ccc(NC(=O)C2CSc3c(C4CC4)c(Cc4cccc5ccccc45)c(N)c(=O)n32)cc1 (stereo not drawn) | 0.25 µM | 98% | 6.85 | 98% | 7.00
29 | O=C(O)c1c(Cc2cccc3ccccc23)c(C2CC2)c2n(c1=O)C(C(=O)Nc1ccccc1)CS2 (stereo not drawn) | > 10 µM | 103% | – | – | –
30 | Cc1ccc(NC(=O)C2CSc3c(C4CC4)c(Cc4ccc(Cl)cc4)c(N)c(=O)n32)cc1 (stereo not drawn) | 2.5 µM | 101% | 6.58 | 102% | 6.57
31 | O=C(Nc1ccccc1)[C@@H]1CSc2c(C3CC3)c(Cc3cccc4ccccc34)c(CN3CCOCC3)c(=O)n21 | 5 µM | 99% | – | – | –
32 | NS(=O)(=O)c1ccc(NC(=O)C2CSc3c(C4CC4)c(Cc4cccc5ccccc45)cc(=O)n32)cc1 (stereo not drawn) | 10 µM | 95% | – | – | –
33 | O=C(Nc1cccc(Cl)c1)C1CSc2c(C3CC3)c(Cc3cccc4ccccc34)cc(=O)n21 (stereo not drawn) | 2.5 µM | 100% | – | – | –
34 | O=C(Nc1ccncc1)C1CSc2c(C3CC3)c(Cc3cccc4ccccc34)cc(=O)n21 (stereo not drawn) | 5 µM | 69% | – | – | –
35 | Cc1cccc(Cc2cc(=O)n3c(c2C2CC2)SCC3C(=O)Nc2ccccc2)c1 (stereo not drawn) | 2.5 µM | 87% | – | – | –
36 | O=C(Nc1nccs1)C1CSc2c(C3CC3)c(Cc3cccc4ccccc34)cc(=O)n21 (stereo not drawn) | 5 µM | 96% | – | – | –
37 | O=C(Nc1ccccc1)C1CSc2c(C3CC3)c(Cc3ccc(Cl)cc3)cc(=O)n21 (stereo not drawn) | 2.5 µM | 94% | – | – | –
38 | O=C(Nc1ccccc1)[C@@H]1CSc2c(C3CC3)c(Cc3cccc4ccccc34)cc(=O)n21 | 2.5 µM | 100% | – | – | –
39 | O=C(C1CSc2c(C3CC3)c(Cc3cccc4ccccc34)cc(=O)n21)N1CCOCC1 (stereo not drawn) | >10 µM | 90% | – | – | –
40 | O=C(NC1CCCCC1)C1CSc2c(C3CC3)c(Cc3cccc4ccccc34)cc(=O)n21 (stereo not drawn) | 10 µM | 88% | – | – | –
41 | O=C(Nc1cccc(C(F)(F)F)c1)C1CSc2c(C3CC3)c(Cc3cccc4ccccc34)cc(=O)n21 (stereo not drawn) | 2.5 µM | 95% | – | – | –
42 | O=C(Nc1ccc(Cl)cc1)C1CSc2c(C3CC3)c(Cc3cccc4ccccc34)cc(=O)n21 (stereo not drawn) | 2.5 µM | 94% | – | – | –
43 | NC(=O)c1ccc(NC(=O)C2CSc3c(C4CC4)c(Cc4cccc5ccccc45)c(N)c(=O)n32)cc1 (stereo not drawn) | >10 µM | 103% | – | – | –
44 | O=C(NCc1ccccc1)C1CSc2c(C3CC3)c(Cc3cccc4ccccc34)cc(=O)n21 (stereo not drawn) | 2.5 µM | 93% | – | – | –
45 | CNC(=O)C1CSc2c(C3CC3)c(Cc3cccc4ccccc34)cc(=O)n21 (stereo not drawn) | 10 µM | 93% | – | – | –
46 | O=C(Nc1ccccc1)C1CSc2c(C3CC3)c(Cc3cccc(Cl)c3Cl)cc(=O)n21 (stereo not drawn) | 2.5 µM | 85% | – | – | –
47 | NC(=O)c1ccc(NC(=O)C2CSc3c(C4CC4)c(Cc4cccc5ccccc45)cc(=O)n32)cc1 (stereo not drawn) | 2.5 µM | 98% | – | – | –
48 | CNC(=O)c1cccc(NC(=O)C2CSc3c(C4CC4)c(Cc4cccc5ccccc45)cc(=O)n32)c1 (stereo not drawn) | 10 µM | 93% | – | – | –
49 | O=C(Nc1ccccc1)C1CSc2c(C3CC3)c(Cc3cccc4ccccc34)cc(=O)n21 (racemic) | 2.5 µM | 100% | – | – | –
